This passage reports Activity results from ChEMBL document CHEMBL1158766, “Sesquiterpenoids from Saussurea laniceps” (2005).

The nature of assay [1]: Inhibition of concanavalin A-induced mouse T cell proliferation assessed as [3H]TdR incorporation at 100 uM. The class given is functional. A digest of the protocol: (§1)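 Mouse spleen cells (4 × 10^6/well) were stimulated with ConA at 5 µg/mL alongside compound at 1 × 10^-7 to 1 × 10^-4 M, then cultured for 48 h at 37 °C in 5% CO2. [3H]TdR (0.25 µCi/well) was added for the final 6 h, and uptake was read by liquid scintillation counting. Counts are means ± SD from three independent experiments, compared with controls by Student t-test.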

Assay [2] in a line: Inhibition of lipopolysaccharide-induced mouse B cell proliferation assessed as [3H]TdR incorporation at 0.1 uM.
A short description of assay [3]: Inhibition of concanavalin A-induced mouse T cell proliferation assessed as [3H]TdR incorporation at 1 uM. The class given is functional. A digest of the protocol:
as §1

A short description of assay [4]: Inhibition of lipopolysaccharide-induced mouse B cell proliferation assessed as [3H]TdR incorporation at 1 uM.
A short description of assay [5]: Inhibition of concanavalin A-induced mouse T cell proliferation assessed as [3H]TdR incorporation at 10 uM. The class given is functional. A digest of the protocol:
as §1

Assay [6] in a line: Inhibition of lipopolysaccharide-induced mouse B cell proliferation assessed as [3H]TdR incorporation at 100 uM.
Assay [7] in a line: Inhibition of lipopolysaccharide-induced mouse B cell proliferation assessed as [3H]TdR incorporation at 10 uM.
Assay [8] in a line: Inhibition of concanavalin A-induced mouse T cell proliferation assessed as [3H]TdR incorporation at 0.1 uM. The class given is functional. Summed up: as §1

For `C=C(C)C(=O)O[C@H]1CC(=C)[C@@H]2C[C@@H](O)C(=C)[C@@H]2[C@H]2OC(=O)[C@@H](C)[C@@H]21`, the Activity in assay [1] worked out at 40 cpm; in assay [2], 34800 cpm; in assay [3], 36100 cpm; in assay [4], 31100 cpm; in assay [5], 30600 cpm; in assay [6] it was 80 cpm. For the same compound, the results for the Activity in assay [7] and in assay [8] were 20600 cpm and 33800 cpm, respectively.

`C=C1C[C@H](O)C[C@]2(C)CC[C@@](O)(C(=C)CO)C[C@@H]12`: the Activity in assay [1] was found to be 12100 cpm; in assay [2], 36100 cpm; in assay [3], 31500 cpm; in assay [4] it was 33600 cpm; in assay [5], 28300 cpm; in assay [6] it was 17200 cpm. For the same compound, the Activity in assay [7] amounted to 30.8 cpm; in assay [8], 39800 cpm.

Regarding `C=C(CO)C(=O)O[C@H]1CC(=C)[C@@H]2C[C@@H](O)C(=C)[C@@H]2[C@H]2OC(=O)[C@@H](C)[C@@H]21`, the Activity in assay [1] is 30 cpm; in assay [2] it was 24300 cpm; in assay [3] it was 43800 cpm; in assay [4], 29800 cpm; in assay [5], 13400 cpm; in assay [6], 30 cpm. In addition, the Activity is 34900 cpm in assay [7] and 46300 cpm in assay [8].
